According to ChEMBL document CHEMBL1125052, “Synthesis and in vitro LTD4 antagonist activity of bicyclic and monocyclic cyclopentylurethane and cyclopentylacetamide N-arylsulfonyl amides” (J Med Chem, 1990):

System: not listed separately
Assay: Antagonist activity was determined
Format: functional
Conditions: not given
Outline: (§1)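 Guinea pig tracheal spirals, each trachea split into two sections for paired experiments, in 10-mL baths of modified Krebs' buffer at 37 °C gassed with 95% O2/5% CO2. Resting tension was 2 g, with 60 min stabilization. Responses were expressed relative to carbachol (30 μM). Test compound was preincubated 30 min before cumulative LTE4 log-increment curves; paired controls received vehicle. EC50 was obtained by linear regression and KB = [antagonist]/(dose ratio − 1).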

Row | SMILES | pA2
1 | COc1cc(C(=O)NS(=O)(=O)c2ccccc2)ccc1Cn1ncc2ccc(NC(=O)OC3CCCC3)cc21 [ICI-198615] | 10.1

System: not listed separately
Assay: Partition coefficient (logP)
Format: physicochemical
Conditions: octanol/water

Row | SMILES | logP
2 | Cn1ccc2ccccc21 | 2.72
3 | c1ccc2[nH]ncc2c1 [INDAZOLE] | 1.82
4 | c1ccc2[nH]nnc2c1 [BENZOTRIAZOLE] | 1.34
5 | c1ccc2[nH]cnc2c1 [BENZIMIDAZOLE] | 1.2
6 | c1ccc2sccc2c1 [BENZOTHIOPHENE] | 3.09

Target: T1, Cysteinyl leukotriene receptor 1 (Cavia porcellus) (UniProt Q2NNR5)
T1 sequence (whole entry): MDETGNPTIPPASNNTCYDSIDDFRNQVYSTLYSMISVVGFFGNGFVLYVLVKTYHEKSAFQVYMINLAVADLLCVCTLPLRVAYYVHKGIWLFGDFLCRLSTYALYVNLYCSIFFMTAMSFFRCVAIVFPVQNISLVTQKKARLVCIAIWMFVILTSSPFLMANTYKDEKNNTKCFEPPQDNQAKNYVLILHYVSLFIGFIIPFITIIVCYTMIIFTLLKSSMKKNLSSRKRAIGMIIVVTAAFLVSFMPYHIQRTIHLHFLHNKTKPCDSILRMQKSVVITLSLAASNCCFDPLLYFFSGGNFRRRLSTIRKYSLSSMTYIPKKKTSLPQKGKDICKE
Assay: Negative logarithm of molar dissociation constant on guinea pig trachea at LTD4 receptor, when LTE4 is used as agonist
Format: functional
Conditions: not given
Outline: as §1

Row | pKB | SMILES
7 | 9.68 | COc1cc(C(=O)NS(=O)(=O)c2ccccc2C)ccc1CN1CCOc2ccc(NC(=O)CC3CCCC3)cc21
8 | 10.3 | COc1cc(C(=O)NS(=O)(=O)c2ccccc2)ccc1Cc1nn(C)c2ccc(NC(=O)OC3CCCC3)cc12

Target: T1, Cysteinyl leukotriene receptor 1 (Cavia porcellus)
Assay: Negative logarithm of molar dissociation constant on guinea pig trachea at Cysteinyl leukotriene D4 receptor, when LTE4 is used as agonist
Format: functional
Conditions: not given
Outline: as §1

Row | pKB | SMILES
9 | 9.11 | COc1cc(C(=O)NS(=O)(=O)c2ccccc2)ccc1CN1CCc2ccc(NC(=O)CC3CCCC3)cc21
10 | 9.02 | COc1cc(C(=O)NS(=O)(=O)c2ccccc2)ccc1CN1CCOc2ccc(NC(=O)OC3CCCC3)cc21
11 | 9.25 | COc1cc(C(=O)NS(=O)(=O)c2ccccc2C)ccc1Cc1csc2ccc(NC(=O)CC3CCCC3)cc12
12 | 9.22 | COc1cc(C(=O)NS(=O)(=O)c2ccccc2)ccc1Cn1cnc2ccc(NC(=O)CC3CCCC3)cc21
13 | 9.2 | COc1cc(C(=O)NS(=O)(=O)c2ccccc2)ccc1Cn1cnc2ccc(NC(=O)OC3CCCC3)cc21
14 | 9.07 | CNc1ccc(NC(=O)OC2CCCC2)cc1C(=O)Cc1ccc(C(=O)NS(=O)(=O)c2ccccc2C)cc1OC
15 | 9.31 | COc1cc(C(=O)NS(=O)(=O)c2ccccc2)ccc1Cc1csc2ccc(NC(=O)OC3CCCC3)cc12
16 | 7.14 | COc1cc(C(=O)NS(=O)(=O)c2ccccc2)ccc1COc1cccc(NC(=O)OC2CCCC2)c1
17 | 9.1 | COc1cc(C(=O)NS(=O)(=O)c2ccccc2)ccc1CN1CCOc2ccc(NC(=O)CC3CCCC3)cc21
18 | 9.86 | COc1cc(C(=O)NS(=O)(=O)c2ccccc2)ccc1Cn1nnc2ccc(NC(=O)CC3CCCC3)cc21
19 | 9.6 | COc1cc(C(=O)NS(=O)(=O)c2ccccc2Cl)ccc1Cc1csc2ccc(NC(=O)CC3CCCC3)cc12
